Series [1] in a line: Protein binding in human plasma. Type of series: ADME, cell-free. Conditions: read-out: PPB (converted).
The next series has as its system CWR22R. The series can be described thus: Antiproliferative activity against human 22Rv1 cells assessed as reduction in cell growth incubated for 96 hrs by propidium iodide based 2D monolayer assay. The series is classed as functional. A digest of the protocol:
(§1)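 After 24 h recovery, compound in medium or medium alone (control wells) was added at 10 half-log concentrations from 0.0032 to 100 µM, in triplicate, with at most 0.3% DMSO. After 96 h, wells were PBS-washed, stained with 7 µg/ml PI and 0.1% Triton X-100, and fluorescence read at 530/620 nm. IC50 came from a 4-parameter fit, geometric mean.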

Another series concerns VCaP. The series can be described thus: Antiproliferative activity against human VCaP cells assessed as reduction in cell growth incubated for 96 hrs by propidium iodide based 2D monolayer assay. The series is classed as functional. A digest of the protocol: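 VCaP cells in RPMI 1640 with 10% FCS at 37 °C, 5% CO2, seeded 4,000–20,000 cells/well and left 24 h before dosing. Compounds from DMSO stocks were diluted in half-log steps in medium, 10 concentrations 0.0032–100 μM, triplicate wells, max 0.3% DMSO. After 96 h, cells were washed, stained with 7 μg/ml propidium iodide plus 0.1% Triton X-100 for 1–2 h at room temperature, and fluorescence read at ex 530/em 620 nm.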

Series [2] addresses Voltage-gated inwardly rectifying potassium channel KCNH2 (Homo sapiens, UniProt Q12809). The series can be described thus: Inhibition of human ERG expressed in CHO cells by whole-cell voltage-clamp analysis. The series is classed as cell-based. Put shortly:
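CHO cells expressing hERG were held in Dulbecco's PBS with Ca/Mg, pH 7–7.2, at room temperature. Tail currents were recorded by automated whole-cell voltage clamp after 300 s exposure. […] Quinidine served as positive control and 0.25% DMSO buffer as negative control.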

The subject of the next series is LNCaP. Kind of series: Antiproliferative activity against human LNCAP cells assessed as reduction in cell growth incubated for 96 hrs by propidium iodide based 2D monolayer assay. The series is classed as functional. A digest of the protocol:
as §1

The nature of series [3]: Metabolic stability in liver microsomes (unknown origin) assessed as intrinsic clearance per mg of protein at 3 uM measured upto 45 mins in presence of NADPH by LC-MS/MS analysis. The series is classed as ADME, Microsome. Conditions: read-out: CLH. A digest of the protocol: (§2)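 Pooled liver microsomes at 0.5 mg/mL protein in 0.1 M phosphate buffer pH 7.4 were incubated with 3 μM compound (0.25% DMSO) at 37 °C. Reactions were started with 1 mM NADPH and sampled at 0, 5, 15, 30 and 45 min. A minus-NADPH control ran for 45 min. Reactions were quenched in methanol and analysed by LC-MS/MS to give CLint and t1/2.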
On the technique in general: Liver microsomes are vesicles of endoplasmic reticulum, rich in cytochrome P450 enzymes.

For the next series, the system named is DU-145. Kind of series: Antiproliferative activity against human DU145 cells assessed as reduction in cell growth incubated for 96 hrs by propidium iodide based 2D monolayer assay. Type of series: functional. Put shortly:
as §1

The nature of series [4]: Metabolic stability in liver microsomes (unknown origin) assessed as half life at 3 uM measured upto 45 mins in presence of NADPH by LC-MS/MS analysis. The series is classed as ADME, Microsome. A digest of the protocol: as §2

Each structure is given as a SMILES string.

Voltage-gated inwardly rectifying potassium channel KCNH2, sequence (Q12809 whole entry): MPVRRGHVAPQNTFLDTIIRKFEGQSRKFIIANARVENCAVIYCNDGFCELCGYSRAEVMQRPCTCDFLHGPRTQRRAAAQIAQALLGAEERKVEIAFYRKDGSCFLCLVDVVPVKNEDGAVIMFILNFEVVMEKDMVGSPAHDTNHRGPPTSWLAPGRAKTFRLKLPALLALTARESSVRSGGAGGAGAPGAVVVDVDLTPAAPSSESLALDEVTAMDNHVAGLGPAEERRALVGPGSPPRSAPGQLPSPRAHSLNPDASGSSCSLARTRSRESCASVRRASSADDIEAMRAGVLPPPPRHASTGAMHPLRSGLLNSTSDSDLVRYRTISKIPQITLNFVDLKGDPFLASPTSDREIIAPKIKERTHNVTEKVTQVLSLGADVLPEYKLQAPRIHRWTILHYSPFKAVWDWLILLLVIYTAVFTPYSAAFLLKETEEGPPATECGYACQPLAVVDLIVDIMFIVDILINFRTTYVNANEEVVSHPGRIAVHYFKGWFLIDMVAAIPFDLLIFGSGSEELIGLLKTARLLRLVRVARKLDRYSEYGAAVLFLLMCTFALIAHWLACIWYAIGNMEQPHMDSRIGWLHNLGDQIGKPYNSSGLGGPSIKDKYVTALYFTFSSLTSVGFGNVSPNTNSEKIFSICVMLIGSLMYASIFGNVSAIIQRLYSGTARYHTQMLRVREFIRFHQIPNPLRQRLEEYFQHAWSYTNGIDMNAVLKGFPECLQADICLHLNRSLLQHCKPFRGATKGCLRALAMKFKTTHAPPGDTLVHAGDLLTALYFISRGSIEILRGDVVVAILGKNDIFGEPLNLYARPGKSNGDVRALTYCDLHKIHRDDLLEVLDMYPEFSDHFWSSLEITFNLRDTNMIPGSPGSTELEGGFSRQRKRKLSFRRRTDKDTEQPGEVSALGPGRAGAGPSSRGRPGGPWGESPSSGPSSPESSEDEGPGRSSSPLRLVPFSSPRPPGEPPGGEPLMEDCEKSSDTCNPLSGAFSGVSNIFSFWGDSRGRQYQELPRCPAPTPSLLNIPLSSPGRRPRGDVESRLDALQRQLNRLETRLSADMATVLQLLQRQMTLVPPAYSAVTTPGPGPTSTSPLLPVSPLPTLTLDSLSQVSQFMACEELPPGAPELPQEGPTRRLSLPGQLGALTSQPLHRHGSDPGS

The IC50 is the concentration that gives 50% inhibition. Broadly, the half-life is how long it takes for the measured level to halve. For the compound `C[C@](O)(CS(=O)(=O)c1ccc(F)cc1)C(=O)Nc1ccc(C#N)c(C(F)(F)F)c1` [(R)-BICALUTAMIDE], the fraction unbound in series [1] is 0.02. Moreover, the Activity entry with CWR22R, with VCaP, in the series on LNCaP and with DU-145 was “Dose-dependent effect” throughout. The IC50 in the series with VCaP is 51.6 µM; in series [2], over 25 µM; in the series on DU-145 (DU-145, 96 h) it was 45.4 µM. Also, the microsomal CLint at 3 µM in series [3] came out at 6.48 µL/min/mg. For the same compound, the half-life at 3 µM in series [4] stood at 3.57 h.
